Sampled rows, rich in hits. Any-hit rate of the full collection: about 0.98%.
Statin myotox sup: protects C2C12 myotubes from simvastatin toxicity. ATP luminescence, 48 h; scaled: DMSO 0, geranylgeraniol control 100. rescue of ATP level, % at 7.49 µM. 330,000 tested, 0.78% active. AID 602340;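 active means mean ATP rescue above about 67%, or every replicate alone reaching that limit, limit read from the data, passing the limit was not always enough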;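 further: myotubes were challenged with 10 µM simvastatin during compound exposure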
ERAP1 inh: blocks human ERAP1 aminopeptidase activity. 340,000 tested, 0.15% active. recombinant ERAP1, Leu-AMC fluorescence, 60 min. inhibition, % at 10.7 µM;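 active means mean replicate inhibition of at least 30%, or all replicates individually reaching that 30% level; inactive means mean below 30% and not every replicate reaching it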
Target sequence (Q9NZ08 whole entry, looked up): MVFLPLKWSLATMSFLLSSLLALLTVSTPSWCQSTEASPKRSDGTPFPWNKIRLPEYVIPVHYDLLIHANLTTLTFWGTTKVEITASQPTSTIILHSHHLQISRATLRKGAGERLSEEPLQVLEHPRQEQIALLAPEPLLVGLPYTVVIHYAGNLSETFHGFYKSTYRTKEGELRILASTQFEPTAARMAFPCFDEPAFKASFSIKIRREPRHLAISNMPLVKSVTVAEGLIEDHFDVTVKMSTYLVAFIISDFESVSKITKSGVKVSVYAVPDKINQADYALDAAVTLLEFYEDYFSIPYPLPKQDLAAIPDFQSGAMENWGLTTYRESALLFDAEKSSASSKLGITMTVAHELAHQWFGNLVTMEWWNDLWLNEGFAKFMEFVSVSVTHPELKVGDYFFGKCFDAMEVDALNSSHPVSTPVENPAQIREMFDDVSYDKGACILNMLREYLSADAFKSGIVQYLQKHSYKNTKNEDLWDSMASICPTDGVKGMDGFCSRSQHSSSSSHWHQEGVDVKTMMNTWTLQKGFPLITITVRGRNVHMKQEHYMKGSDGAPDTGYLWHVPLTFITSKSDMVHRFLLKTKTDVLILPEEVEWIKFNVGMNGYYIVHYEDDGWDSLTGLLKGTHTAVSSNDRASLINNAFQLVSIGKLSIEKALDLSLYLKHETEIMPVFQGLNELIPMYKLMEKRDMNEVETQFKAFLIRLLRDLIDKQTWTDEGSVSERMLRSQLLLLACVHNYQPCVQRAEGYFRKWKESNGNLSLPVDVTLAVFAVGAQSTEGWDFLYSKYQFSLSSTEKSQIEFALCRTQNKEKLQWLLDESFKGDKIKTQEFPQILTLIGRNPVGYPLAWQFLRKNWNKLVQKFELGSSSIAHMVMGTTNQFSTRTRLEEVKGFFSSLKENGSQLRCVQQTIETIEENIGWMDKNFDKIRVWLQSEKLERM
S100A4 inh HTS: S100A4-myosin IIA interaction inhibition. P26447. inhibition, % at 10.7 µM. 360,000 tested, 0.14% active. S100A4/TAMRA-MyoIIA peptide fluorescence polarization. AID 652163;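 active means mean inhibition of at least 70% across replicates, with every replicate also reaching that level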
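Material: S100A4 monomer protein | Medium: HEPES pH 7.2 with CaCl2, KCl, NaCl, DTT, Triton | Reagent: Labelled myosin peptide probe, 5 nM | Doses: One dose per compound | Times: 5 min incubation before reading | Benchmarks: Neutral control DMSO, positive control TFP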
PGC1a acetyl inh: lowers PGC1a acetylation signal in U2OS cells; AID 651687; inhibition, % at 15.6 µM; 350,000 tested, 0.17% active; AlphaScreen anti-acetyl-lysine; with virally co-expressed GCN5 acetyltransferase;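 active means every replicate shows inhibition of at least 40%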
Rtt109 Vps75: inhibitors of Candida albicans Rtt109/Vps75 histone acetyltransferase. Q5AAJ8. AID 540336. 330,000 tested, 0.16% active. inhibition, % at 34.9 µM. purified Rtt109/Vps75, ThioGlo CoA-SH fluorescence, 4 h;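 active means inhibition of at least 50% in every replicate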
Each line names hits and unclear results; the compound was inactive in the other large screens.

Cc1ccc(C(=O)c2c3ccccc3[n+]([O-])n2CCC(=O)O)cc1	Statin myotox sup 79.6
Cc1ccc2nc3c(cc(C(N)=S)c(=N)n3CCCOC(C)C)c(=O)n2c1	ERAP1 inh 33, S100A4 inh HTS inconclusive
CCOC(=O)C1=C(C)N(CCCC(=O)O)C(=O)NC1c1ccccc1Cl (stereo not drawn)	none (no result: Statin myotox sup, PGC1a acetyl inh, Rtt109 Vps75)
Cc1ccc(S(=O)(=O)Nc2ccc3c(c2)C(=O)N([C@H](C)CO)C[C@@H](C)[C@@H](CN(C)C(=O)NC(C)C)OCCCC[C@@H](C)O3)cc1	S100A4 inh HTS 107 (no result: Statin myotox sup, PGC1a acetyl inh, Rtt109 Vps75)
CN(C)C(CNC(=O)NC1CCCCC1)c1cccnc1 (stereo not drawn)	Statin myotox sup 107.3 (no result: ERAP1 inh, S100A4 inh HTS)
Nc1c(C(=O)c2ccccc2)oc2ccc([N+](=O)[O-])cc12	Rtt109 Vps75 55.3 (no result: Statin myotox sup)
CCOC(=O)N1CCN(c2c(N3CCN(C(=O)OCC)CC3)c(=O)c2=O)CC1	none
C[C@H]1CN([C@@H](C)CO)C(=O)Cc2cc(NC(=O)Nc3ccccc3)ccc2O[C@H]1CN(C)Cc1ccc(C(F)(F)F)cc1	none (no result: Rtt109 Vps75)
COc1cc(C)c(S(=O)(=O)N2CCCC2)cc1C(C)C	none
CCC(=O)N1[C@H](CO)[C@H]2c3ccccc3N(S(=O)(=O)c3ccccc3C)C[C@H]21	none (no result: Rtt109 Vps75)
O=C(CN1C(=O)NC2(CCCC2)C1=O)N1CCN(C(=O)c2ccco2)CC1	none (no result: ERAP1 inh, S100A4 inh HTS, PGC1a acetyl inh)
CCOC(=O)C1=C(C)N(CCCCCC(=O)O)C(=O)NC1c1ccccc1Cl (stereo not drawn)	Statin myotox sup 104.8
COc1ccc(-c2ncc3ccccn23)cc1	Statin myotox sup 99 (no result: ERAP1 inh, S100A4 inh HTS)
Cc1ccccc1Nc1nnc(SCC2CCCCO2)s1 (stereo not drawn)	Rtt109 Vps75 51.3
O=C(C[C@H]1C=C[C@H](NC(=O)CCN2CCCCC2)[C@H](CO)O1)Nc1nccs1	S100A4 inh HTS 131 (no result: Rtt109 Vps75)
O=C1C=C(O)c2cccc(O)c2C1=O	none
COc1ccc(C2NC(C(=O)O)Cc3c2[nH]c2ccccc32)cc1OC (stereo not drawn)	Statin myotox sup 115.7 (no result: ERAP1 inh, S100A4 inh HTS)
CCC(=O)N1CCc2cc(S(=O)(=O)CCC(=O)N3CCc4ccccc4C3)ccc21	Statin myotox sup 76 (no result: ERAP1 inh, S100A4 inh HTS)
CCOC(=O)C(C)C1(O)c2ccccc2-c2ncccc21 (stereo not drawn)	Statin myotox sup 106
Cc1ccc(C(=O)COC(=O)CNC(=O)COc2ccccc2C)cc1C	none (no result: ERAP1 inh, S100A4 inh HTS)
O=C(Nc1nc(-c2ccco2)cs1)c1ccccc1	none (no result: ERAP1 inh, S100A4 inh HTS)
O=C1NC(=S)CN1c1ccccc1	Rtt109 Vps75 141 (no result: Statin myotox sup, ERAP1 inh, PGC1a acetyl inh)
CCCNC(=O)Nc1ccc2c(c1)C(=O)N(C)C[C@H](OC)[C@H](C)CN(Cc1ccncc1)[C@@H](C)CO2	none (no result: ERAP1 inh, S100A4 inh HTS, Rtt109 Vps75)
COc1ccccc1C(=O)Nc1ccc2c(c1)C(=O)N(C)C[C@@H](OC)[C@H](C)CN(C)[C@@H](C)CO2	none (no result: Rtt109 Vps75)
CCCC(=O)Nc1ccc2c(c1)C(=O)N(C)C[C@@H](OC)[C@@H](C)CN(Cc1ccccc1)[C@@H](C)CO2	none (no result: ERAP1 inh, S100A4 inh HTS, Rtt109 Vps75)
O=C1CCCC2=C1C(c1ccc(O)c(O)c1)Nc1ccc3ccccc3c12 (stereo not drawn)	none (no result: Statin myotox sup)
COc1ccccc1-n1c(C)cc(SC)c(C(C)=O)c1=S	Statin myotox sup 98 (no result: ERAP1 inh, S100A4 inh HTS)
Cc1cccc(NC(=O)c2onc3c2CCCC3)c1C	Statin myotox sup 72.8 (no result: ERAP1 inh, S100A4 inh HTS)
O=C(O)c1ccccc1C(=O)Nc1nccs1	none (no result: ERAP1 inh, S100A4 inh HTS)
CCCC(=O)N1CCC2(CC1)CN(C(=O)C1CC1)[C@H](CO)c1[nH]c3cc(OC)ccc3c12	none (no result: Statin myotox sup, Rtt109 Vps75)
Cc1ccc2cc(CN(Cc3ccco3)C(=O)c3ccccc3)c(=O)[nH]c2c1C	Statin myotox sup 137 (no result: ERAP1 inh, S100A4 inh HTS)
O=C(O)c1nn(-c2ccccc2)nc1-c1nn(-c2ccccc2)nc1C(=O)O	Statin myotox sup 136 (no result: ERAP1 inh, S100A4 inh HTS)
O=Nc1c(O)c2ccccc2c2ccccc12	PGC1a acetyl inh 45
